Measured values from ChEMBL document CHEMBL1944580, “Synthesis of novel sulfonamide-1,2,4-triazoles, 1,3,4-thiadiazoles and 1,3,4-oxadiazoles, as potential antibacterial and antifungal agents. Biological evaluation and conformational analysis studies” (2012).
In brackets after ≈: the same amount, converted by molar mass.

Experiments:
[1] = tested on: Aspergillus fumigatus; test: Antifungal activity against Aspergillus fumigatus human isolate treated for 72 hrs followed by sub-cultivated for 5 days by serial dilution method; format: functional
Summary of the method: (§1)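 MFC obtained after the 72 h, 28 °C malt-broth microdilution (spore inoculum about 1.0 × 10^5 per well, compounds from 1 mg/ml DMSO). 2 µl was serially subcultured into 100 µl broth per well and incubated a further 5 days at 28 °C. MFC is the lowest concentration with no visible growth, taken as 99.5% killing of the original inoculum.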

[2] = tested on: Listeria monocytogenes; test: Antibacterial activity against Listeria monocytogenes NCTC 7973 after 24 hrs by micro dilution method; format: functional; conditions: NCTC 7973, 24 h
Summary of the method: (§2)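 Microdilution MIC in 96-well plates. Bacterial suspensions adjusted in sterile saline to 1.0 × 10^5 CFU/ml, giving 1.0 × 10^4 cfu per well in LB broth. Compounds tested at up to 1 mg/ml. Plates incubated 24 h. MIC taken as the lowest concentration with no visible growth under a binocular microscope. OD at 655 nm was also read against a blank and the positive control. Streptomycin and ampicillin were the positive controls.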

[3] = tested on: Staphylococcus aureus; test: Antibacterial activity against Staphylococcus aureus ATCC 6538 treated for 24 hrs followed by sub-cultivated for 72 hrs by micro dilution method; format: functional
Summary of the method: (§3)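 2 µl from each well was serially subcultured into 100 µl fresh broth per well and incubated a further 72 h. MBC is the lowest concentration with no visible growth, taken as 99.5% killing of the original inoculum. Streptomycin and ampicillin were the positive controls.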

[4] = tested on: Aspergillus flavus; test: Antifungal activity against Aspergillus flavus ATCC 9643 treated for 72 hrs followed by sub-cultivated for 5 days by serial dilution method; format: functional; summary of the method: as §1
[5] = tested on: Pseudomonas aeruginosa; test: Antibacterial activity against Pseudomonas aeruginosa ATCC 27853 treated for 24 hrs followed by sub-cultivated for 72 hrs by micro dilution method; format: functional; summary of the method: as §3
[6] = tested on: Enterobacter cloacae; test: Antibacterial activity against Enterobacter cloacae human isolate treated for 24 hrs followed by sub-cultivated for 72 hrs by micro dilution method; format: functional; summary of the method: as §3
[7] = tested on: Fulvia fulva; test: Antifungal activity against Fulvia fulva treated for 72 hrs followed by sub-cultivated for 5 days by serial dilution method; format: functional; summary of the method: as §1
[8] = tested on: Talaromyces funiculosus; test: Antifungal activity against Penicillium funiculosum ATCC 36839 treated for 72 hrs followed by sub-cultivated for 5 days by serial dilution method; format: functional; summary of the method: as §1
[9] = tested on: Micrococcus flavus; test: Antibacterial activity against Micrococcus flavus ATCC 10240 after 24 hrs by micro dilution method; format: functional; conditions: ATCC 10240, 24 h; summary of the method: as §2
[10] = tested on: Trichoderma viride; test: Antifungal activity against Trichoderma viride IAM 5061 after 72 hrs by serial dilution method; format: functional; conditions: IAM 5061, 72 h
Summary of the method: (§4)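 Modified microdilution MIC. Spores were washed from malt agar cultures with sterile 0.85% saline containing 0.1% Tween 80 and adjusted to about 1.0 × 10^5 per 100 µl well in malt broth. Compounds were dissolved in DMSO (1 mg/ml). Plates incubated 72 h at 28 °C. MIC is the lowest concentration with no visible growth under a binocular microscope. Bifonazole and ketoconazole were the references.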

[11] = tested on: Salmonella typhimurium; test: Antibacterial activity against Salmonella Typhimurium ATCC 13311 treated for 24 hrs followed by sub-cultivated for 72 hrs by micro dilution method; format: functional, Salmonella enterica subsp. enterica serovar Typhimurium; conditions: Salmonella enterica; summary of the method: as §3
[12] = tested on: Pseudomonas aeruginosa; test: Antibacterial activity against Pseudomonas aeruginosa ATCC 27853 after 24 hrs by micro dilution method; format: functional; conditions: ATCC 27853, 24 h; summary of the method: as §2
[13] = tested on: Enterobacter cloacae; test: Antibacterial activity against Enterobacter cloacae human isolate after 24 hrs by micro dilution method; format: functional; summary of the method: as §2
[14] = tested on: Bacillus cereus; test: Antibacterial activity against Bacillus cereus clinical isolate treated for 24 hrs followed by sub-cultivated for 72 hrs by micro dilution method; format: functional; summary of the method: as §3
[15] = tested on: Micrococcus flavus; test: Antibacterial activity against Micrococcus flavus ATCC 10240 treated for 24 hrs followed by sub-cultivated for 72 hrs by micro dilution method; format: functional; summary of the method: as §3
[16] = tested on: Staphylococcus aureus; test: Antibacterial activity against Staphylococcus aureus ATCC 6538 after 24 hrs by micro dilution method; format: functional; conditions: ATCC 6538, 24 h; summary of the method: as §2
[17] = tested on: Escherichia coli; test: Antibacterial activity against Escherichia coli ATCC 35210 treated for 24 hrs followed by sub-cultivated for 72 hrs by micro dilution method; format: functional; summary of the method: as §3
[18] = tested on: Aspergillus niger; test: Antifungal activity against Aspergillus niger ATCC 6275 treated for 72 hrs followed by sub-cultivated for 5 days by serial dilution method; format: functional; summary of the method: as §1
[19] = tested on: Fulvia fulva; test: Antifungal activity against Fulvia fulva after 72 hrs by serial dilution method; format: functional; summary of the method: as §4
[20] = tested on: Aspergillus versicolor; test: Antifungal activity against Aspergillus versicolor ATCC 11730 treated for 72 hrs followed by sub-cultivated for 5 days by serial dilution method; format: functional; summary of the method: as §1
[21] = tested on: Penicillium ochrochloron; test: Antifungal activity against Penicillium ochrochloron ATCC 9112 treated for 72 hrs followed by sub-cultivated for 5 days by serial dilution method; format: functional; summary of the method: as §1
[22] = tested on: Aspergillus fumigatus; test: Antifungal activity against Aspergillus fumigatus human isolate after 72 hrs by serial dilution method; format: functional; summary of the method: as §4
[23] = tested on: Salmonella typhimurium; test: Antibacterial activity against Salmonella Typhimurium ATCC 13311 after 24 hrs by micro dilution method; format: functional, Salmonella enterica subsp. enterica serovar Typhimurium; conditions: Salmonella enterica, ATCC 13311, 24 h; summary of the method: as §2
[24] = tested on: Penicillium ochrochloron; test: Antifungal activity against Penicillium ochrochloron ATCC 9112 after 72 hrs by serial dilution method; format: functional; conditions: ATCC 9112, 72 h; summary of the method: as §4
[25] = tested on: Talaromyces funiculosus; test: Antifungal activity against Penicillium funiculosum ATCC 36839 after 72 hrs by serial dilution method; format: functional; conditions: ATCC 36839, 72 h; summary of the method: as §4
[26] = tested on: Aspergillus versicolor; test: Antifungal activity against Aspergillus versicolor ATCC 11730 after 72 hrs by serial dilution method; format: functional; conditions: ATCC 11730, 72 h; summary of the method: as §4
[27] = tested on: Trichoderma viride; test: Antifungal activity against Trichoderma viride IAM 5061 treated for 72 hrs followed by sub-cultivated for 5 days by serial dilution method; format: functional; summary of the method: as §1
[28] = tested on: Bacillus cereus; test: Antibacterial activity against Bacillus cereus clinical isolate after 24 hrs by micro dilution method; format: functional; summary of the method: as §2
[29] = tested on: Aspergillus niger; test: Antifungal activity against Aspergillus niger ATCC 6275 after 72 hrs by serial dilution method; format: functional; conditions: ATCC 6275, 72 h; summary of the method: as §4
[30] = tested on: Escherichia coli; test: Antibacterial activity against Escherichia coli ATCC 35210 after 24 hrs by micro dilution method; format: functional; conditions: ATCC 35210, 24 h; summary of the method: as §2
[31] = tested on: Aspergillus flavus; test: Antifungal activity against Aspergillus flavus ATCC 9643 after 72 hrs by serial dilution method; format: functional; conditions: ATCC 9643, 72 h; summary of the method: as §4
[32] = tested on: Listeria monocytogenes; test: Antibacterial activity against Listeria monocytogenes NCTC 7973 treated for 24 hrs followed by sub-cultivated for 72 hrs by micro dilution method; format: functional; summary of the method: as §3

Structure (SMILES) | MFC [1] | MIC [2] | MBC [3] | MFC [4] | MBC [5] | MBC [6] | MFC [7] | MFC [8] | MIC [9] | MIC [10] | MBC [11] | MIC [12] | MIC [13] | MBC [14] | MBC [15] | MIC [16] | MBC [17] | MFC [18] | MIC [19] | MFC [20] | also measured
CCCCNc1nnc(Cc2cc(OC)c(OC)cc2S(=O)(=O)N(C)C)s1 | 240 µM (≈ 99.5 µg/mL) | 240 µM (≈ 99.5 µg/mL) | 480 µM (≈ 199 µg/mL) | 240 µM (≈ 99.5 µg/mL) | 480 µM (≈ 199 µg/mL) | 240 µM (≈ 99.5 µg/mL) | 120 µM (≈ 49.7 µg/mL) | 240 µM (≈ 99.5 µg/mL) | 240 µM (≈ 99.5 µg/mL) | 60 µM (≈ 24.9 µg/mL) | 240 µM (≈ 99.5 µg/mL) | 480 µM (≈ 199 µg/mL) | 240 µM (≈ 99.5 µg/mL) | 240 µM (≈ 99.5 µg/mL) | 480 µM (≈ 199 µg/mL) | 480 µM (≈ 199 µg/mL) | 480 µM (≈ 199 µg/mL) | 120 µM (≈ 49.7 µg/mL) | 60 µM (≈ 24.9 µg/mL) | 240 µM (≈ 99.5 µg/mL) | MFC [21]: 240 µM (≈ 99.5 µg/mL); MIC [22]: 120 µM (≈ 49.7 µg/mL); MIC [23]: 240 µM (≈ 99.5 µg/mL); MIC [24]: 120 µM (≈ 49.7 µg/mL); MIC [25]: 120 µM (≈ 49.7 µg/mL); MIC [26]: 120 µM (≈ 49.7 µg/mL); MFC [27]: 120 µM (≈ 49.7 µg/mL); MIC [28]: 240 µM (≈ 99.5 µg/mL); MIC [29]: 60 µM (≈ 24.9 µg/mL); MIC [30]: 480 µM (≈ 199 µg/mL); MIC [31]: 120 µM (≈ 49.7 µg/mL); MBC [32]: 480 µM (≈ 199 µg/mL)
CNc1nnc(Cc2cc(OC)c(OC)cc2S(=O)(=O)N(C)C)o1 | 280 µM (≈ 99.8 µg/mL) | 420 µM (≈ 150 µg/mL) | 280 µM (≈ 99.8 µg/mL) | 450 µM (≈ 160 µg/mL) | 560 µM (≈ 200 µg/mL) | 840 µM (≈ 299 µg/mL) | 450 µM (≈ 160 µg/mL) | 280 µM (≈ 99.8 µg/mL) | 560 µM (≈ 200 µg/mL) | 30 µM (≈ 10.7 µg/mL) | 420 µM (≈ 150 µg/mL) | 420 µM (≈ 150 µg/mL) | 700 µM (≈ 249 µg/mL) | 280 µM (≈ 99.8 µg/mL) | 840 µM (≈ 299 µg/mL) | 280 µM (≈ 99.8 µg/mL) | 420 µM (≈ 150 µg/mL) | 450 µM (≈ 160 µg/mL) | 280 µM (≈ 99.8 µg/mL) | 450 µM (≈ 160 µg/mL) | MFC [21]: 450 µM (≈ 160 µg/mL); MIC [22]: 140 µM (≈ 49.9 µg/mL); MIC [23]: 420 µM (≈ 150 µg/mL); MIC [24]: 140 µM (≈ 49.9 µg/mL); MIC [25]: 140 µM (≈ 49.9 µg/mL); MIC [26]: 140 µM (≈ 49.9 µg/mL); MFC [27]: 140 µM (≈ 49.9 µg/mL); MIC [28]: 280 µM (≈ 99.8 µg/mL); MIC [29]: 140 µM (≈ 49.9 µg/mL); MIC [30]: 280 µM (≈ 99.8 µg/mL); MIC [31]: 140 µM (≈ 49.9 µg/mL); MBC [32]: 420 µM (≈ 150 µg/mL)
CCNc1nnc(Cc2cc(OC)c(OC)cc2S(=O)(=O)N(C)C)o1 | 270 µM (≈ 100 µg/mL) | 270 µM (≈ 100 µg/mL) | 270 µM (≈ 100 µg/mL) | 400 µM (≈ 148 µg/mL) | 540 µM (≈ 200 µg/mL) | 670 µM (≈ 248 µg/mL) | 270 µM (≈ 100 µg/mL) | 270 µM (≈ 100 µg/mL) | 270 µM (≈ 100 µg/mL) | 30 µM (≈ 11.1 µg/mL) | 270 µM (≈ 100 µg/mL) | 270 µM (≈ 100 µg/mL) | 670 µM (≈ 248 µg/mL) | 270 µM (≈ 100 µg/mL) | 540 µM (≈ 200 µg/mL) | 140 µM (≈ 51.9 µg/mL) | 270 µM (≈ 100 µg/mL) | 140 µM (≈ 51.9 µg/mL) | 270 µM (≈ 100 µg/mL) | 400 µM (≈ 148 µg/mL) | MFC [21]: 270 µM (≈ 100 µg/mL); MIC [22]: 270 µM (≈ 100 µg/mL); MIC [23]: 140 µM (≈ 51.9 µg/mL); MIC [24]: 140 µM (≈ 51.9 µg/mL); MIC [25]: 140 µM (≈ 51.9 µg/mL); MIC [26]: 140 µM (≈ 51.9 µg/mL); MFC [27]: 30 µM (≈ 11.1 µg/mL); MIC [28]: 140 µM (≈ 51.9 µg/mL); MIC [29]: 140 µM (≈ 51.9 µg/mL); MIC [30]: 140 µM (≈ 51.9 µg/mL); MIC [31]: 140 µM (≈ 51.9 µg/mL); MBC [32]: 540 µM (≈ 200 µg/mL)
